Drawing on ChEMBL document CHEMBL1147113, “Miltefosine (hexadecylphosphocholine) inhibits cytochrome c oxidase in Leishmania donovani promastigotes” (Antimicrob Agents Chemother, 2007), this text covers Activity, inhibition and EC50 for one molecule.

SMILES strings stand for the structures. Calls of active or inactive are those of the source. The rule behind the calls is not given here.

Assay [1] deals with Leishmania donovani. As to the kind of experiment: Effect on mitochondrial function in Leishmania donovani MHOM/SD/00/1S-2D promastigotes assessed as decrease in oxygen consumption at 40 uM after 14 hrs relative to control. Format: functional. Set-up: scale not given: the % may be the effect or the level left. The gist of the method: (§1)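 Promastigotes incubated 14 h at 25°C with drug in RPMI-10% HIFCS at 2 × 10⁶ cells/ml. They were then washed and resuspended in respiration buffer at 10⁸ cells/ml with 5 mM succinate and 1 mg/ml BSA. Clark-electrode O₂ uptake at 25°C, given as nmol O₂/min/10⁸ cells and as % of untreated.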

Assay [2] deals with Leishmania donovani. As to the kind of experiment: Effect on mitochondrial function in Leishmania donovani MHOM/SD/00/1S-2D promastigotes assessed as decrease in oxygen consumption at 20 uM after 14 hrs relative to control. The class given is functional. Set-up: scale not given: the % may be the effect or the level left. The gist of the method:
as §1

The subject of assay [3] is Leishmania donovani. Put plainly: Effect on mitochondrial membrane potential in Leishmania donovani MHOM/SD/00/1S-2D promastigotes by measuring the decrease in rhodamine 123 accumulation after 14 hrs. Format: functional, organism-based. In outline:
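After 14 h of drug exposure at 25°C, parasites washed twice at 4°C in Hanks-glucose and loaded with rhodamine 123 (0.3 μg/ml, 5 min, 37°C). Washed again, resuspended at 2 × 10⁶ cells/ml and read by flow cytometry (ex 488/em 525 nm; 20,000 events). Geometric mean fluorescence recorded; 10 mM KCN-poisoned cells served as depolarized control.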

The test system of assay [4] is Leishmania donovani. As to the kind of experiment: Effect on oxygen consumption rate in digitonin-permeabilized Leishmania donovani MHOM/SD/00/1S-2D promastigotes assessed as decrease in state 3 respiration at 25 uM after 14 hrs. Further details: scale not given: the % may be the effect or the level left. The class given is functional.
Assay [5] has as its system Leishmania donovani. Put plainly: Inhibition of Leishmania donovani cytochrome c oxidase.
For assay [6], the system named is Leishmania donovani. As to the kind of experiment: Inhibition of Leishmania donovani cytochrome c reductase at 40 uM. The gist of the method: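 Same L. donovani mitochondrial fraction (200 μg/ml protein, 0.02% TX-100, 75 mM sodium phosphate pH 7.4), with CcO first blocked by 10 mM KCN and oxidized cytochrome c as acceptor. Reaction started with 5 mM succinate; A550 change monitored. Controls lacked succinate or contained 2 μM antimycin A. HePC tested at 40 μM.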

The subject of assay [7] is Leishmania donovani. As to the kind of experiment: Effect on mitochondrial function in Leishmania donovani MHOM/SD/00/1S-2D promastigotes assessed as decrease in oxygen consumption at 10 uM after 14 hrs relative to control. Format: functional. Set-up: scale not given: the % may be the effect or the level left. The gist of the method:
as §1

Assay [8] has as its system Leishmania donovani. As to the kind of experiment: Growth inhibition of Leishmania donovani MHOM/SD/00/1S-2D promastigotes at 40 uM assessed as inhibition of MTT reduction after 14 hrs. The class given is functional, organism-based. In outline:
(§2)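 Late-exponential promastigotes at 2 × 10⁶ cells/ml in RPMI-10% HIFCS with drug, 14 h at 25°C. Washed at 4°C in Hanks-10 mM glucose, then given 0.5 mg/ml MTT for 2 h. Formazan dissolved in 10% SDS and read at 595 nm. Triplicates, at least two experiments; EC50 by Litchfield-Wilcoxon.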

In assay [9] the test system is Leishmania donovani. Put plainly: Growth inhibition of Leishmania donovani MHOM/SD/00/1S-2D promastigotes assessed as inhibition of MTT reduction after 14 hrs. Format: functional, organism-based. In outline:
as §2
For orientation: Tetrazolium assays rely on reduction of a dye to a coloured formazan, in cell work by metabolically active cells.

Assay [10] has as its system Leishmania donovani. Put plainly: Effect on apoptosis induction in Leishmania donovani MHOM/SD/00/1S-2D promastigotes assessed as accumulation in sub-G1 phase at 20 uM after 24 hrs by propidium iodide staining.
Assay [11] relates to Leishmania donovani. Put plainly: Inhibition of TMPD-ascorbate-dependent oxygen consumption in digitonin-permeabilized Leishmania donovani MHOM/SD/00/1S-2D promastigotes at 25 uM after 14 hrs. The class given is functional, organism-based.
Assay [12] has as its system Leishmania donovani. As to the kind of experiment: Decrease in intracellular ATP level in Leishmania donovani 3-Luc promastigotes assessed as decrease in luminescence relative to control. Format: functional, organism-based.
Assay [13] relates to Leishmania donovani. As to the kind of experiment: Effect on plasma membrane integrity in Leishmania donovani MHOM/SD/00/1S-2D promastigotes assessed as SYTOX green fluorescence at 40 uM after 14 hrs. The class given is functional. The gist of the method:
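Cells at 2 × 10⁶/ml in RPMI-10% HIFCS given increasing drug concentrations, 14 h at 25°C. Washed twice in Hanks-glucose and stained with 1 μM SYTOX green for 5 min in the dark. Fluorescence read at ex 485/em 520 nm and expressed as % of maximal signal after 0.1% Triton X-100.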

As usually defined, the inhibition is the percentage by which the read-out fell short of the control. What is called EC50 is the concentration needed to bring the measured effect to its halfway point. As to `CCCCCCCCCCCCCCCCOP(=O)([O-])OCC[N+](C)(C)C` [MILTEFOSINE], the Activity in the assay on Leishmania donovani [1] is 44.4%; with Leishmania donovani [2] it was 75%; in the assay on Leishmania donovani [3] it was “Dose-dependent effect”; in the assay with Leishmania donovani [4], 40%; in the assay on Leishmania donovani [5], “Dose-dependent effect”; in the assay with Leishmania donovani [7] it was 95.4%. Further, the Activity in the assay on Leishmania donovani [10] amounted to 38%; in the assay on Leishmania donovani [13], 10%. Moreover, the inhibition with Leishmania donovani [6] was found to be 5%. The outcome in the assay on Leishmania donovani [8], in the assay on Leishmania donovani [11] and with Leishmania donovani [12] was Active. In the assay on Leishmania donovani [9], the EC50 was found to be 10.2 µM.
